Results published in ChEMBL document CHEMBL2202955, “Identification of Potent, Selective, Cell-Active Inhibitors of the Histone Lysine Methyltransferase EZH2” (ACS Med Chem Lett, 2012).

Tests used:
[1] = target: T1, Histone-arginine methyltransferase CARM1 (Homo sapiens, UniProt Q86X55); experiment: Inhibition of PRMT4 using histone H3 as substrate preincubated for 10 mins followed by addition of [3H]SAM and incubated for 60 mins
T1 sequence (Q86X55 whole entry): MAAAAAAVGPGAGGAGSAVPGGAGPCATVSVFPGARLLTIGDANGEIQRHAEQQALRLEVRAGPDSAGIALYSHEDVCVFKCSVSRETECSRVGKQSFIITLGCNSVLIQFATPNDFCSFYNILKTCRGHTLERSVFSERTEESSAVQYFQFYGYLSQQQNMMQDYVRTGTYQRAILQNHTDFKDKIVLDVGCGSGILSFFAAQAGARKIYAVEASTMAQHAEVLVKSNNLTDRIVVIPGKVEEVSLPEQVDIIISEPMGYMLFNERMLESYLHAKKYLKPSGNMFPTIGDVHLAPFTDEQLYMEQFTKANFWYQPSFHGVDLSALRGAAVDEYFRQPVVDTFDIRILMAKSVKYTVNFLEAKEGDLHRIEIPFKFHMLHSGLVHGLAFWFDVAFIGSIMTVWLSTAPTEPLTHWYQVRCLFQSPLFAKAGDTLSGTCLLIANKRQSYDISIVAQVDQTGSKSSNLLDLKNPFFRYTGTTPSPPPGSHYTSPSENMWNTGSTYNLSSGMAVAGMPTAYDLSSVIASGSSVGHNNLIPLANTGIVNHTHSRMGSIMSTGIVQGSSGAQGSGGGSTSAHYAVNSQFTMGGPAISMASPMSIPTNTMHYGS
In short: (§1)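 Panel of methyltransferases tested for selectivity. […] Values are the mean of at least two independent replicates.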

[2] = target: Protein arginine N-methyltransferase 1 (Homo sapiens, UniProt Q99873); experiment: Inhibition of PRMT1 using histone H4 as substrate preincubated for 10 mins followed by addition of [3H]SAM and incubated for 60 mins; in short: as §1
Chain of Protein arginine N-methyltransferase 1 (Q99873 whole entry): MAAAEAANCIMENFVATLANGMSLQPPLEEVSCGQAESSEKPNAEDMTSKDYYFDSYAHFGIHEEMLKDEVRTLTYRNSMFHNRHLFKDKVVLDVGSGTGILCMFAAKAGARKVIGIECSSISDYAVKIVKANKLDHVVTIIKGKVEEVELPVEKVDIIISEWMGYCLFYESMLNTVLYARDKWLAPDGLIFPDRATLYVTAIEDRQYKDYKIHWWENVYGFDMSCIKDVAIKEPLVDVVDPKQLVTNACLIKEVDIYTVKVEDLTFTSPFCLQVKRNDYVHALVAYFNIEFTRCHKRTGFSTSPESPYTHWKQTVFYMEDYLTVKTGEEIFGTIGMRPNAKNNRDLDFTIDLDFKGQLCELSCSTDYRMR

[3] = target: DNA (cytosine-5)-methyltransferase 3B (Mus musculus, UniProt O88509); experiment: Inhibition of mouse DNMT3b1 using lambda DNA as substrate preincubated for 10 mins followed by addition of [3H]SAM and incubated for 60 mins; in short: as §1
[4] = target: T2, Histone-lysine N-methyltransferase EHMT2 (Homo sapiens, UniProt Q96KQ7); experiment: Inhibition of G9a using histone H3 as substrate preincubated for 10 mins followed by addition of [3H]SAM and incubated for 60 mins; in short: as §1
T2 sequence (Q96KQ7 whole entry): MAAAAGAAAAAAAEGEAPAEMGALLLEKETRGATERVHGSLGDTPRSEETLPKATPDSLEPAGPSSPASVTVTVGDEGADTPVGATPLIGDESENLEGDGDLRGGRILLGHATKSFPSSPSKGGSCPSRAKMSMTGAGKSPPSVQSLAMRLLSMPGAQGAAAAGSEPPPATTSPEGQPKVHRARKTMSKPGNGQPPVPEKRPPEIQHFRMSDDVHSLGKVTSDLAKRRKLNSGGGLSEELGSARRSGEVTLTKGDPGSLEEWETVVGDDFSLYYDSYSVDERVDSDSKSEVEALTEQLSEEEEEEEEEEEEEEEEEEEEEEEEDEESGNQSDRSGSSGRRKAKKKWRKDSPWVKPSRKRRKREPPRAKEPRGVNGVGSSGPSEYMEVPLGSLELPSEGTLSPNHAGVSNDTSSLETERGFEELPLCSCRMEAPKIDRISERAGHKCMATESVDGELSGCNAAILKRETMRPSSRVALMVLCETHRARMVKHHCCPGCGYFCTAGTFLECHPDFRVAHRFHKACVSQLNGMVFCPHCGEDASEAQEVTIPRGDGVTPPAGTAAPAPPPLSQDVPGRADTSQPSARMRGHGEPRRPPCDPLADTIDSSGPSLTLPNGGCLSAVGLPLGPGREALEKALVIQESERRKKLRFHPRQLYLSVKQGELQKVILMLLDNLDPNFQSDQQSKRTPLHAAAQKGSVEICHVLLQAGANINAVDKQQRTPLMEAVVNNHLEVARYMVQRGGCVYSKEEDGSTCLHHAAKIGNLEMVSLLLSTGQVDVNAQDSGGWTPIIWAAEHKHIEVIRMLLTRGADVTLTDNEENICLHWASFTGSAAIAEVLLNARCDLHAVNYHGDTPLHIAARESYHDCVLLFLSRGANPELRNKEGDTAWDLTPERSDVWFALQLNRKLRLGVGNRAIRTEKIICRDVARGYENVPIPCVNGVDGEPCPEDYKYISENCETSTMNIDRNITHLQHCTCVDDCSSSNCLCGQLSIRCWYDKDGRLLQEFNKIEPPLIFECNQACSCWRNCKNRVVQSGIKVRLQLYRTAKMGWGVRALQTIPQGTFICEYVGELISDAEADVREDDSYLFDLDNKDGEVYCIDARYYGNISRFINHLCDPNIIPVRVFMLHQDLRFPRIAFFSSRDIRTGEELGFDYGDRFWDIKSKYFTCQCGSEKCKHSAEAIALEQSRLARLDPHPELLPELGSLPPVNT

[5] = target: EZH1/SUZ12/EED/AEBP2/RBBP4 complex; experiment: Inhibition of PRC2 complex of EZH1, EED, SUZ12, AEBP2 and RbAp48 using histone H3 peptide (21 to 44) as substrate and [3H]SAM after 1 hr by SPA; format: protein-complex assay; in short: as §1
[6] = target: Histone-lysine N-methyltransferase, H3 lysine-79 specific (Homo sapiens, UniProt Q8TEK3); experiment: Inhibition of DOT1L using core histone as substrate preincubated for 10 mins followed by addition of [3H]SAM and incubated for 60 mins; in short: as §1
Chain of Histone-lysine N-methyltransferase, H3 lysine-79 specific (Q8TEK3 whole entry): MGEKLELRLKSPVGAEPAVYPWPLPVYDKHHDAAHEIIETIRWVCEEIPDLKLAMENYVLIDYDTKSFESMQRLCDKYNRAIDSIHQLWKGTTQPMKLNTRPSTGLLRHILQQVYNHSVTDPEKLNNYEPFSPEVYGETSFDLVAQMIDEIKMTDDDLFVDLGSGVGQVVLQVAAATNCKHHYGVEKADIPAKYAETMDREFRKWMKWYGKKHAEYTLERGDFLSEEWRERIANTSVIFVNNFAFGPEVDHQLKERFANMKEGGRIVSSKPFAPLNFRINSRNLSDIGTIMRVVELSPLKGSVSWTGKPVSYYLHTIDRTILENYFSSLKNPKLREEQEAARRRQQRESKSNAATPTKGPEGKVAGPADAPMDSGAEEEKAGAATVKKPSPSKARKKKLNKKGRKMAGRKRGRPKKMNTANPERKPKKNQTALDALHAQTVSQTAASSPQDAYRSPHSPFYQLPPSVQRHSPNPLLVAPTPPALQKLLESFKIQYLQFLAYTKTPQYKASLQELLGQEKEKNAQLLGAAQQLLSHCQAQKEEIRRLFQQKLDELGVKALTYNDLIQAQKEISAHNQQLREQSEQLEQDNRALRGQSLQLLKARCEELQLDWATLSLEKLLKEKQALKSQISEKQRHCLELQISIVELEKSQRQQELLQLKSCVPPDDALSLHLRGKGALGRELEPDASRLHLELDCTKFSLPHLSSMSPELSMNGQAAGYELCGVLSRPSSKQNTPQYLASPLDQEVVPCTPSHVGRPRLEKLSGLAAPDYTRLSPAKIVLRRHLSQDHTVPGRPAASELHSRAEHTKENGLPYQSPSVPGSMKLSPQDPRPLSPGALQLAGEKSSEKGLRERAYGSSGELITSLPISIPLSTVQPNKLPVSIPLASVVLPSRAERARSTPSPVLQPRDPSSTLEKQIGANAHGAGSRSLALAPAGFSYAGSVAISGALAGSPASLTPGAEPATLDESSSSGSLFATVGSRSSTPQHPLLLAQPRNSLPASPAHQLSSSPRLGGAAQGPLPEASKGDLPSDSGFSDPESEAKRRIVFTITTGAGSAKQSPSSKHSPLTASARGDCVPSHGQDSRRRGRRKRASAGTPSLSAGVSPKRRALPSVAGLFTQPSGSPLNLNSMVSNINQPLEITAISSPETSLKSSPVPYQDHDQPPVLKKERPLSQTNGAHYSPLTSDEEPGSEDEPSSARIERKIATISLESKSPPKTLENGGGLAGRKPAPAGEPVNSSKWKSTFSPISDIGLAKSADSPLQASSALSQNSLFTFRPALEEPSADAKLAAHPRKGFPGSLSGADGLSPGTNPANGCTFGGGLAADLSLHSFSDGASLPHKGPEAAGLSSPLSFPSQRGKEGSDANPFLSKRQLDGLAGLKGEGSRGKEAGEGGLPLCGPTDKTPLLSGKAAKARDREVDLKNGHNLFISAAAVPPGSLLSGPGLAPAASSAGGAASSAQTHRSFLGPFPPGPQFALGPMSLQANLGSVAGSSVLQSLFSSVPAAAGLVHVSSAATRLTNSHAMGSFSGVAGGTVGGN

[7] = target: EZH2/SUZ12/EED/RBBP7/RBBP4; experiment: Inhibition of PRC2 complex of FLAG-EZH2, EED, SUZ12, AEBP2 and RbAp48 using histone H3 peptide (21 to 44) as substrate and [3H]SAM after 30 mins; format: protein-complex assay; settings: read-out: Ki(app)
[8] = target: T3, Histone-lysine N-methyltransferase SETD7 (Homo sapiens, UniProt Q8WTS6); experiment: Inhibition of SET7 using histone H3 as substrate preincubated for 10 mins followed by addition of [3H]SAM and incubated for 60 mins; in short: as §1
T3 sequence (Q8WTS6 whole entry): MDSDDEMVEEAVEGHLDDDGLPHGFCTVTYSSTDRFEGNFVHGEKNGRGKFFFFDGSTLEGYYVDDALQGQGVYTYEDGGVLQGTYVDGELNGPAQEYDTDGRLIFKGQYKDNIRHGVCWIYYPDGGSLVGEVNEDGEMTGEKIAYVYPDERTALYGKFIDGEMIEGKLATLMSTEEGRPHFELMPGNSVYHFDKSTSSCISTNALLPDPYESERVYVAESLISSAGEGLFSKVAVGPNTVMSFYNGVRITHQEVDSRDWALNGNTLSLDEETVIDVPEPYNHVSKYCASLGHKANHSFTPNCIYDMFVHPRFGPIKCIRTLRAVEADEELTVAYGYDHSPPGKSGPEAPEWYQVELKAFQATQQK

[9] = target: Protein arginine N-methyltransferase 5 (Homo sapiens, UniProt O14744); experiment: Inhibition of PRMT5 using histone H3 as substrate preincubated for 10 mins followed by addition of [3H]SAM and incubated for 60 mins; in short: as §1
Chain of Protein arginine N-methyltransferase 5 (O14744 whole entry): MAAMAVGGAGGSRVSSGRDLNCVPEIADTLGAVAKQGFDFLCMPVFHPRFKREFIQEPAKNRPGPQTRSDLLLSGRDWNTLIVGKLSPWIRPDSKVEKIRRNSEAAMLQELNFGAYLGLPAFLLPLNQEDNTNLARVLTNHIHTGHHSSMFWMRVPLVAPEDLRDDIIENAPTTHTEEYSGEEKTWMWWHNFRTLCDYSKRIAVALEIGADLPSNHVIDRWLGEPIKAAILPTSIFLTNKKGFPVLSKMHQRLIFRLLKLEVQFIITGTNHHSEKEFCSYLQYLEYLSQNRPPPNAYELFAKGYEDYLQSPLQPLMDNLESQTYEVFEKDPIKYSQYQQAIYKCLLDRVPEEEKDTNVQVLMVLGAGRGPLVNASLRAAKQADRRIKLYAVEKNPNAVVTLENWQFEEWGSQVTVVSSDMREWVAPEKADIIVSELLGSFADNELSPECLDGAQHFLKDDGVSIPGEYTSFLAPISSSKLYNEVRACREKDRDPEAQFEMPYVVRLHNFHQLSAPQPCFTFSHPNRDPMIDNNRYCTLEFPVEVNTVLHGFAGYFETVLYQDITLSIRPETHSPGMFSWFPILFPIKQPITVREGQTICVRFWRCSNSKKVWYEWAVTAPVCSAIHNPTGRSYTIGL

Row | IC50 [1] [µM] | IC50 [2] [µM] | IC50 [3] [µM] | IC50 [4] [µM] | IC50 [5] [µM] | IC50 [6] [µM] | Ki [7] [µM] | IC50 [8] [µM] | IC50 [9] [µM] | SMILES
1 | 116 | > 100 | > 100 | > 100 | 0.1 | > 100 | 0.0006 | 49 | > 100 | CCCc1cc(C)[nH]c(=O)c1CNC(=O)c1cc(-c2ccc(N3CCN(C)CC3)nc2)cc2c1cnn2C(C)C
2 | 128 | > 100 | > 100 | > 100 | 0.24 | > 100 | 0.0012 | 63 | > 100 | CCCc1cc(C)[nH]c(=O)c1CNC(=O)c1cc(-c2ccnc(N3CCN(C)CC3)c2)cc2c1cnn2C(C)C
3 | > 100 | > 100 | > 100 | > 100 | 2.5 | > 100 | 0.0079 | 214 | > 100 | Cc1cc(C)c(CNC(=O)c2cc(-c3ccc(N4CCN(C)CC4)nc3)cc3c2cnn3C(C)C)c(=O)[nH]1
